IC50 and Activity data for 25 molecules are collected here from ChEMBL document CHEMBL1806417, “Antiproliferative activity and QSAR studies of a series of new 4-aminomethylidene derivatives of some pyrazol-5-ones” (Bioorg Med Chem Lett, 2011).

The test system of assay [1] is MDA-MB-361. Nature of the assay: Antiproliferative activity against human MDA-MB-361 cells assessed as cell survival after 72 hrs by MTT assay. Type of assay: functional, cell-based. As to conditions: MDA-MB-361, 72 h. Summed up:
(§1)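 Monolayer cultures in RPMI-1640 with L-glutamine (3 mM), 10% heat-inactivated FBS, 25 mM Hepes, pH 7.2, and extra glucose (1.11 g/L), at 37°C and 5% CO2. Seeding was 7000 cells/well for MDA-MB-361 and 3000 cells/well for MDA-MB-453. After 24 h, five two-fold dilutions were added for 72 h. MTT readout (Ohno–Abe modification). IC50 was read from the survival-versus-concentration curve; mean ± SD of three independent experiments.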

The test system of assay [2] is MS-1. Nature of the assay: Antiangiogenic activity in mouse MS1 cells assessed as inhibition tube-like structure formation at 10 uM after 12 hrs by microscopy.
Assay [3] has as its system MDA-MB-453. Nature of the assay: Antiproliferative activity against human MDA-MB-453 cells assessed as cell survival after 72 hrs by MTT assay. Type of assay: functional, cell-based. As to conditions: MDA-MB-453, 72 h. Summed up: as §1
(Tetrazolium assays rely on reduction of a dye to a coloured formazan, in cell work by metabolically active cells.)

Assay [4] concerns MDA-MB-453. Nature of the assay: Cell cycle arrest in human MDA-MB-453 cells assessed as accumulation at sub-G1 phase at 2 times IC50 after 24 hrs using propidium iodide staining by flow cytometry. Type of assay: functional, cell-based. Summed up:
(§2)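 Cells were seeded at 3 × 10⁵ per well and treated or left untreated for 24 h. They were trypsinized and fixed overnight in ice-cold 70% ethanol at -20°C, then washed in PBS. RNase was applied at 37°C for 30 min, followed by propidium iodide for at least 30 min. DNA content and cell-cycle distribution were measured by FACScan flow cytometry on at least 10,000 cells per sample.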
Background: A flow cytometer gives signals particle by particle.

Assay [5] relates to MS-1. Nature of the assay: Antiangiogenic activity in mouse MS1 cells assessed as inhibition tube-like structure formation at 3 uM after 12 hrs by microscopy.
In assay [6] the test system is MDA-MB-361. Nature of the assay: Cell cycle arrest in human MDA-MB-361 cells assessed as accumulation at G2/M phase at 2 times IC50 after 24 hrs using propidium iodide staining by flow cytometry (reference value: 14.15 %). Type of assay: functional. Summed up:
as §2

Assay [7] has as its system MS-1. The assay can be described thus: Antiangiogenic activity in mouse MS1 cells assessed as inhibition tube-like structure formation at 3 uM after 12 hrs by microscopy. Type of assay: functional, cell-based.
In assay [8] the test system is MDA-MB-361. Nature of the assay: Cell cycle arrest in human MDA-MB-361 cells assessed as accumulation at S phase at 2 times IC50 after 24 hrs using propidium iodide staining by flow cytometry (Rvb =15.72 %). Type of assay: functional. Summed up: as §2
For assay [9], the system named is MDA-MB-361. Nature of the assay: Cell cycle arrest in human MDA-MB-361 cells assessed as accumulation at sub-G1 phase at 2 times IC50 after 24 hrs using propidium iodide staining by flow cytometry (Rvb =2.21 %). Type of assay: functional. Summed up: as §2
Assay [10] concerns MDA-MB-361. Nature of the assay: Cell cycle arrest in human MDA-MB-361 cells assessed as accumulation at G1 phase at 2 times IC50 after 24 hrs using propidium iodide staining by flow cytometry (Rvb =64.36 %). Type of assay: functional. Summed up: as §2
Assay [11] concerns MS-1. The assay can be described thus: Antiangiogenic activity in mouse MS1 cells assessed as inhibition tube-like structure formation at 30 uM after 12 hrs by microscopy. Type of assay: functional, cell-based.
The subject of assay [12] is MS-1. Nature of the assay: Antiangiogenic activity in mouse MS1 cells assessed as inhibition tube-like structure formation at 10 uM after 12 hrs by microscopy. Type of assay: functional, cell-based.

Activity calls are given as the source filed them. No cut-off for these calls is given here.

For `O=C1NN=C(c2ccccc2)/C1=C/N[C@@H](Cc1ccc(O)cc1)C(=O)O`, the IC50 (in general, the concentration at which inhibition is half-maximal) was 61.1 µM in the assay with MDA-MB-361 [1] and 29.8 µM with MDA-MB-453 [3]. Moreover, the result in the assay on MS-1 [2] was inactive.
Take `O=C(O)[C@H](CO)N/C=C1\C(=O)N(c2ccccc2)N=C1c1ccccc1`: the IC50 in the assay with MDA-MB-361 [1] came to 52.8 µM; with MDA-MB-453 [3], 49 µM. Further, the result with MDA-MB-453 [4] was Active. For the same molecule, in the assay on MS-1 [2], the result was inactive.
For `O=C1NN=C(c2ccccc2)/C1=C/Nc1cc(-c2ccccc2)[nH]n1`, the IC50 turned out to be 42.7 µM with MDA-MB-361 [1] and 11.5 µM with MDA-MB-453 [3]. Also, the result in the assay on MS-1 [2] was inactive.
On the same counts, the results for `O=C1NN=C(c2ccccc2)/C1=C/Nc1cc(-c2ccco2)[nH]n1` are 63.7 µM, 20.9 µM and “inactive”.
Regarding `CCOC(=O)c1c[nH]nc1N/C=C1\C(=O)N(c2ccccc2)N=C1c1ccccc1`, the IC50 is 24.7 µM with MDA-MB-361 [1] and 19.4 µM in the assay on MDA-MB-453 [3]. The result with MS-1 [5] was inactive. In the assay on MDA-MB-453 [4], the result was Active.
On the same counts, the results for `CSC[C@H](N/C=C1\C(=O)N(c2ccccc2)N=C1c1ccccc1)C(=O)O` are 14.2 µM, 9.46 µM, “inactive” and “Active”.
Turning to `O=C1NN=C(c2ccccc2)/C1=C/N[C@@H](Cc1ccccc1)C(=O)O`, the figures for the IC50 in the assay with MDA-MB-361 [1] and in the assay with MDA-MB-453 [3] were 67 µM and 94.8 µM, respectively. The result in the assay with MS-1 [2] was inactive.
In the case of `O=C(O)[C@@H](Cc1ccccc1)N/C=C1\C(=O)N(c2ccccc2)N=C1c1ccccc1`, the IC50 in the assay with MDA-MB-361 [1] is 11.9 µM; in the assay with MDA-MB-453 [3], 9.66 µM. The result in the assay with MS-1 [5] was inactive. For the same molecule, the outcome with MDA-MB-453 [4] was Active.
`Cc1cc(N/C=C2\C(=O)N(c3ccccc3)N=C2c2ccccc2)n[nH]1`: the IC50 in the assay with MDA-MB-361 [1] amounted to 9.98 µM; with MDA-MB-453 [3], 10.2 µM. For the same molecule, the Activity in the assay with MDA-MB-361 [6] stood at 14.12%; in the assay with MDA-MB-361 [8] it was 11.64%; in the assay on MDA-MB-361 [9], 19.43%; in the assay on MDA-MB-361 [10], 46.79%. For the same molecule, the outcome with MS-1 [7] and in the assay on MDA-MB-453 [4] was Active.
Take `O=C1NN=C(c2ccccc2)/C1=C/N[C@@H](CO)C(=O)O`: in the assay with MS-1 [11], the outcome was Active. Further, the figures for the IC50 in the assay with MDA-MB-361 [1] and in the assay on MDA-MB-453 [3] were 105 µM and 23.7 µM, respectively.
Turning to `O=C1/C(=C\Nc2cc[nH]n2)C(c2ccccc2)=NN1c1ccccc1`, the IC50 came out at 51 µM with MDA-MB-361 [1] and 34.7 µM in the assay on MDA-MB-453 [3]. Also, the Activity in the assay with MDA-MB-361 [6] was determined as 15.58%; in the assay with MDA-MB-361 [8] it was 7.81%; in the assay on MDA-MB-361 [9], 21.55%; in the assay on MDA-MB-361 [10] it was 47.94%. The result in the assay on MS-1 [12] and in the assay with MDA-MB-453 [4] was Active.
Turning to `CSCC[C@H](N/C=C1\C(=O)N(c2ccccc2)N=C1c1ccccc1)C(=O)O`, the values for the IC50 in the assay on MDA-MB-361 [1] and with MDA-MB-453 [3] were 12.5 µM and 9.43 µM, respectively. For the same molecule, the outcome in the assay on MS-1 [5] was inactive. In addition, the result with MDA-MB-453 [4] was Active.
For `O=C(O)[C@H](Cc1ccccc1)N/C=C1\C(=O)N(c2ccccc2)N=C1c1ccccc1`, the IC50 was found to be 11.5 µM in the assay with MDA-MB-361 [1] and 10.4 µM in the assay with MDA-MB-453 [3]. For the same molecule, the outcome with MS-1 [7] and in the assay with MDA-MB-453 [4] was Active.
For `O=C1NN=C(c2ccccc2)/C1=C/N[C@@H](Cc1c[nH]c2ccccc12)C(=O)O`, in the assay on MS-1 [11], the result was Active. The half-maximal inhibitory concentration (IC50) was found to be 93.6 µM in the assay on MDA-MB-361 [1] and 41.7 µM in the assay with MDA-MB-453 [3].
For the molecule `O=C1NN=C(c2ccccc2)/C1=C/N[C@@H](Cc1c[nH]cn1)C(=O)O`, in the assay with MS-1 [11], the outcome was Active. The IC50 came to 113 µM in the assay on MDA-MB-361 [1] and 73.9 µM in the assay on MDA-MB-453 [3].
Regarding `O=C(O)[C@H](Cc1ccc(O)cc1)N/C=C1\C(=O)N(c2ccccc2)N=C1c1ccccc1`, the IC50 was found to be 24.8 µM in the assay with MDA-MB-361 [1] and 10.9 µM in the assay with MDA-MB-453 [3]. Further, the outcome in the assay with MS-1 [5] was inactive. Further, the outcome with MDA-MB-453 [4] was Active.
On to `CSCC[C@H](N/C=C1\C(=O)NN=C1c1ccccc1)C(=O)O`, for which the result in the assay with MS-1 [11] was Active. Moreover, the concentration for half-maximal inhibition (IC50) was determined as 105 µM in the assay with MDA-MB-361 [1] and 42.1 µM with MDA-MB-453 [3].
Consider `O=C1/C(=C\Nc2cc(-c3ccccc3)[nH]n2)C(c2ccccc2)=NN1c1ccccc1`, for which the IC50 in the assay with MDA-MB-361 [1] came out at 12.2 µM; with MDA-MB-453 [3], 8.75 µM. The outcome in the assay with MS-1 [7] and in the assay on MDA-MB-453 [4] was Active.
`CCOC(=O)c1c[nH]nc1N/C=C1\C(=O)NN=C1c1ccccc1`: the figures for the IC50 in the assay on MDA-MB-361 [1] and in the assay with MDA-MB-453 [3] were 121 µM and 74.6 µM, respectively. Besides, the outcome in the assay with MS-1 [5] was inactive.
On to `CSC[C@H](N/C=C1\C(=O)NN=C1c1ccccc1)C(=O)O`, for which, in the assay with MS-1 [11], the outcome was Active. Moreover, the IC50 was determined as 97.4 µM in the assay with MDA-MB-361 [1] and 105 µM with MDA-MB-453 [3].
The corresponding values for `O=C1NN=C(c2ccccc2)/C1=C/Nc1cc[nH]n1` are “inactive”, 95.3 µM and 74.9 µM.
Turning to `O=C(O)[C@H](Cc1c[nH]c2ccccc12)N/C=C1\C(=O)N(c2ccccc2)N=C1c1ccccc1`, the IC50 in the assay with MDA-MB-361 [1] was determined as 33.9 µM; in the assay on MDA-MB-453 [3], 9.75 µM. In the assay on MDA-MB-453 [4], the outcome was Active. Besides, in the assay on MS-1 [2], the outcome was inactive.
Turning to `O=C(O)[C@H](Cc1c[nH]cn1)N/C=C1\C(=O)N(c2ccccc2)N=C1c1ccccc1`, in the assay on MS-1 [11], the result was inactive. Moreover, the IC50 with MDA-MB-361 [1] was 87.2 µM; with MDA-MB-453 [3], 71.1 µM. The outcome in the assay with MDA-MB-453 [4] was Active.
Take `O=C1/C(=C\Nc2cc(-c3ccco3)[nH]n2)C(c2ccccc2)=NN1c1ccccc1`: the IC50 in the assay on MDA-MB-361 [1] came to 13.4 µM; in the assay on MDA-MB-453 [3], 12.4 µM. For the same molecule, the Activity in the assay on MDA-MB-361 [6] stood at 13.9%; in the assay on MDA-MB-361 [8], 7.33%; in the assay on MDA-MB-361 [9] it was 21.95%; in the assay on MDA-MB-361 [10], 51.38%. Also, the outcome in the assay on MS-1 [7] and in the assay with MDA-MB-453 [4] was Active.
In the case of `Cc1cc(N/C=C2\C(=O)NN=C2c2ccccc2)n[nH]1`, the result with MS-1 [11] was Active. Further, the IC50 in the assay with MDA-MB-361 [1] is 96 µM; with MDA-MB-453 [3], 93 µM.
